{"data": "Assay results of several laboratories", "target": "Serine/threonine-protein kinase Nek10 (NEK10, Homo sapiens, UniProt Q6ZWH5)", "One construct used (Q6ZWH5 1-1172)": "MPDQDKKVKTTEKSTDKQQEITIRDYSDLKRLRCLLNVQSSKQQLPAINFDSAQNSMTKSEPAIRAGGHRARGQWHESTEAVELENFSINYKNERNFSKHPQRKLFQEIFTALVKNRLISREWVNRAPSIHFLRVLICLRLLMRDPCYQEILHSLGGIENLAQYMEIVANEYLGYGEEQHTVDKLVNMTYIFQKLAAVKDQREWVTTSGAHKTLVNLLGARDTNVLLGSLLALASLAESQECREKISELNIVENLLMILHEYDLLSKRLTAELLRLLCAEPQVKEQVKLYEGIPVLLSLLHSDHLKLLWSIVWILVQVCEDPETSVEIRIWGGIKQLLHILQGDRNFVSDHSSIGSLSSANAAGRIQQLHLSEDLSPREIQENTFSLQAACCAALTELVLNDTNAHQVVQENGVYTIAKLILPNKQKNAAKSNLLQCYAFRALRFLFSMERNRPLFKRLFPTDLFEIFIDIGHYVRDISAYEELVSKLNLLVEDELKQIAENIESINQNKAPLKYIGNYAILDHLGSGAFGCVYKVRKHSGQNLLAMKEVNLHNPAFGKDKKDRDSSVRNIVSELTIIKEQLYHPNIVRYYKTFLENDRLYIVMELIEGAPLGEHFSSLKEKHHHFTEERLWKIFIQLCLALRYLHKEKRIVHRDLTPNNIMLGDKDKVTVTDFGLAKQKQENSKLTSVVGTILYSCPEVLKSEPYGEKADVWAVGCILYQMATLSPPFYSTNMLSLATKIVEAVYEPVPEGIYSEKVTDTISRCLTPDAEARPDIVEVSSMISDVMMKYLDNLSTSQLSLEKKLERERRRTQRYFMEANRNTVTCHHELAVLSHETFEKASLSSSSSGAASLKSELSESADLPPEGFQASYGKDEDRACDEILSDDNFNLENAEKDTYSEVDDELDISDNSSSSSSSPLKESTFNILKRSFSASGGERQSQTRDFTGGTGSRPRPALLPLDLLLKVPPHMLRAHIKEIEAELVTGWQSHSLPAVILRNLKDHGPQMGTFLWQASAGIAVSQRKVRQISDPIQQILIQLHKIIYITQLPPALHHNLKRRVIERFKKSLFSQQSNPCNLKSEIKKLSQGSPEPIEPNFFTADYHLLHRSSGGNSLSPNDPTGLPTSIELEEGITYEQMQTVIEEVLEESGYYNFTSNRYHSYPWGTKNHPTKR"}
{"SMILES": "O=C(c1ccc(Nc2ncc(Cl)c(-c3cc4ccccc4s3)n2)cc1)N1CCC(N2CCCC2)CC1", "test": "binding, competition with immobilised ligand", "conditions": "1 µM", "remaining binding [%]": 74}
{"SMILES": "CN(CCCC(F)(F)F)c1nccc(-c2cnn3ncccc23)n1", "test": "binding", "conditions": "1 µM", "remaining binding [%]": 90}
{"SMILES": "O=C(c1ccc(Nc2ncc(Cl)c(-c3ccc(Cl)s3)n2)cc1)N1CCC(N2CCCC2)CC1", "test": "binding, competition with immobilised ligand", "conditions": "1 µM", "remaining binding [%]": 30}
{"SMILES": "COc1ncc2cc3ccccc3nc2c1C#N", "test": "cell-free assay, competition with immobilised ligand", "conditions": "5 µM", "remaining binding [%]": 98}
{"SMILES": "Nc1c(C(=O)NCc2ccc(C(=O)NCCCC3CCCCC3)cc2)cnn1-c1ccccc1", "test": "cell-free assay, competition with immobilised ligand", "conditions": "0.1 µM", "remaining binding [%]": 100}
{"SMILES": "Nc1ncc2c(n1)-c1c([nH]c3ccc(C#CC4CC4)cc13)CCCC2", "test": "binding, competition with immobilised ligand", "conditions": "1 µM", "remaining binding [%]": 79}
{"SMILES": "N[C@@H]1CCN(c2nccc(-c3cnn4ncccc34)n2)C1", "test": "binding", "conditions": "1 µM", "remaining binding [%]": 100}
{"SMILES": "CS(=O)(=O)N1CCCC(NC(=O)[C@H](CCC2CCCCC2)NC(=O)c2ccc(CNC(=O)c3cnc4ccccn34)cc2)C1 (some centres unmarked)", "test": "cell-free assay, competition with immobilised ligand", "conditions": "0.1 µM", "remaining binding [%]": 100}
{"SMILES": "C=CC(=O)N1CCC(C(=O)NCC(=O)N2CCN(c3nc(-c4cnc(N)nc4C(F)F)nc(N4CCOCC4)n3)CC2)CC1", "test": "binding, competition with immobilised ligand", "conditions": "1 µM", "remaining binding [%]": 76}
{"SMILES": "CCOCCn1cc(C(=O)Nc2ccc(-n3nc(-c4cccnc4)cc3C(F)(F)F)cn2)ccc1=O", "test": "cell-free assay, competition with immobilised ligand", "conditions": "1 µM", "remaining binding [%]": 94}
{"SMILES": "O=C(Nc1c[nH]nc1C(=O)NC1CCNCC1)c1cc(F)cc(F)c1", "test": "binding, competition with immobilised ligand", "conditions": "1 µM", "remaining binding [%]": 100}
{"SMILES": "CNC(=O)c1ccc(Nc2ncc(C(F)(F)F)c(NCc3nccnc3N(C)S(C)(=O)=O)n2)cc1", "test": "cell-free assay, competition with immobilised ligand", "conditions": "0.1 µM", "remaining binding [%]": 100}
{"SMILES": "CN(C)c1nccc(-c2cnn3ncccc23)n1", "test": "binding", "conditions": "1 µM", "remaining binding [%]": 100}
{"SMILES": "COc1cnc(Nc2cccc(S(N)(=O)=O)c2)nc1N1CCN(c2ccccc2)C(=O)C1", "test": "binding, competition with immobilised ligand", "conditions": "1 µM", "remaining binding [%]": 90}
{"SMILES": "COc1cc(-c2cn(C3CCc4ccccc4N(CC(F)(F)F)C3=O)nn2)ccc1-n1ccc(C)n1 (centres unmarked)", "test": "cell-free assay, competition with immobilised ligand", "conditions": "1 µM", "remaining binding [%]": 81}
{"SMILES": "O=C(NCCCN1CCOCC1)c1ccc(Nc2nccc(-c3cc4ccccc4s3)n2)cc1", "test": "binding, competition with immobilised ligand", "conditions": "1 µM", "remaining binding [%]": 59}
{"SMILES": "C[C@H]1CCN(c2nccc(-c3cnn4ncccc34)n2)C1", "test": "binding", "conditions": "1 µM", "remaining binding [%]": 91}
